Activity calls are given as the source filed them.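 How the source made its calls, unless noted: active means fluorescence slope after compound addition differing from the mean of all tested samples at 99.7% confidence, mostly higher but some lower; inactive means the rest.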
Key:
[1] = inhibitors of TNFa-induced NFkB p65 translocation, primary screen, imaging, HUVEC, MLSMR starter and 10KST1 sets (AID 438;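 active means inhibition above 20% together with a positive visual image hit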;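 further: compound added about 3h40 before a 20 min TNFalpha stimulation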;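 on inhibition: signal is the nuclear over cytoplasmic p65 intensity ratio per well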); settings: HUVEC TNFa-induced p65 nuclear translocation; cell count: measured here: nuclei count (cytotoxicity indicator), at 2.08 µM; inhibition: at 2 µM, stronger effect = higher value, 0% TNFa-plus-vehicle, 100% no-TNFa wells
[2] = reduction of polyQ htt aggregates in cells – imaging, exon1htt(103Q)mCFP cells, high-content imaging, primary screen (AID 483;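 active means visual image review flags a hit and inhibition of aggregation exceeds 20%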;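 further: compound exposure lasted 3 days before fixation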;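 on nuclei count: percent of the per-plate median nuclei count of sample wells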); settings: exon1htt(103Q)mCFP cell line, aggregate imaging, at 2 µM; inhibition of aggregation: stronger effect = higher value; nuclei count: measured here: cell count, toxicity
[3] = endothelial E-selectin expression blockers – imaging, HUVEC, immunofluorescence, MLSMR starter and 10KST1 sets, primary screen (AID 487;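 active means visually confirmed hit in the image check and inhibition above 20%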;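 on inhibition: signal is fraction of cell area covered by stained E-selectin grains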;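 on nuclei count: 100% = median nuclei count of all wells on the same plate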); settings: HUVEC TNFalpha-induced E-selectin immunofluorescence imaging, at 2 µM; inhibition: stronger effect = higher value; nuclei count: measured here: cell number, toxicity
[4] = molecular target: Voltage-gated potassium channel subunit beta-2 (Rattus norvegicus) (UniProt P62483); experiment: inhibitors of rat Kvbeta2 reductase activity – biochemical, NADPH fluorescence, primary screen (AID 622;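 active means fluorescence slope higher than the sample average by over 3 SD, cut at about -0.22 in these data, passing the limit was not always enough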;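 further: slope of raw intensity against log time taken from 70 to 1610 s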); settings: recombinant KvBeta, 4-cyanobenzaldehyde reduction, at 10 µM, stronger effect = higher value
[5] = molecular target: Voltage-gated potassium channel subunit beta-2 (Rattus norvegicus) (UniProt P62483); experiment: enhancers of rat Kvbeta2 NADPH turnover – biochemical, NADPH fluorescence, primary screen (AID 623;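 active means NADPH fluorescence slope more negative than the mean of all samples by about 3 SD, 99.7% confidence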;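 further: fluorescence intensity change per second fitted from 20 to 320 s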); settings: Recombinant KvBeta, NADPH fluorescence decrease slope, 10 min; at 10 µM; stronger effect = lower value
[6] = molecular target: Muscarinic acetylcholine receptor M4 (Homo sapiens) (UniProt P08173); experiment: M4-linked GIRK flux change, two-sided – cell-based, HEK293 M4/GIRK, thallium flux, BTC-AM, M4 allosteric agonist project, primary screen (AID 625); settings: at 10 µM, actives lie on both sides;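 further: thallium influx through GIRK channels coupled to M4 in HEK293 cells with BTC-AM dye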
In short: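 assay system = HEK293 cells with M4 receptor and GIRK channels | medium = pH 7.3 thallium assay buffer | doses = 10 µM final, single point | timing = cells overnight at 37 °C, BTC-AM loading 1 h, reads 2 min total | signal = BTC-AM fluorescence, 1 Hz kinetic reads | read-out = post-addition slope, 15–24 s, of baseline-normalized fluorescence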

[7] = blockers of RIG-like receptor reporter activation – cell-based, Sendai virus stimulus, luciferase, 10K MLSCN set, TLR/RLR signaling modifier project, primary screen (AID 602276;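 active means inhibition at or above 50% at 10 µM; inactive means inhibition below 50%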;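 further: firefly luciferase from ISG56 promoter only with Renilla not read in this screen; 0% = Sendai virus plus DMSO and 100% = medium plus DMSO without virus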); settings: HEK293 RL24 IRF3 luciferase reporter, at 10 µM, stronger effect = higher value
[8] = TLR3 IRF3 reporter activation blockers – cell-based, poly I:C stimulus, luciferase, 10K MLSCN set, primary screen (AID 602277;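 active means inhibition of the reporter signal at or above 50%; inactive means inhibition below 50%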); settings: HEK293-TLR3 RL24 IRF3 luciferase reporter, at 10 µM, stronger effect = higher value

Chain of Voltage-gated potassium channel subunit beta-2 (Rattus norvegicus) (P62483 whole entry, looked up): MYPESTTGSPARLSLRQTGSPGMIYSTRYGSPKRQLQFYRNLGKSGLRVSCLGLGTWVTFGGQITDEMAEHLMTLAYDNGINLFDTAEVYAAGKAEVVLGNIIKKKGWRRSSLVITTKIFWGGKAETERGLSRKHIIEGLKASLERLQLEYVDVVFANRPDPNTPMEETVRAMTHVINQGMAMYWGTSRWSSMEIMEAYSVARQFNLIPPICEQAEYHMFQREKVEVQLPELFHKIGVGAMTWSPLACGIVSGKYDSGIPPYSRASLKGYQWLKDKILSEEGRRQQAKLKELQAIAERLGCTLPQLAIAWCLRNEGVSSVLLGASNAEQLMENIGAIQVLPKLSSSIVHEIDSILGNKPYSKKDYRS
Chain of Muscarinic acetylcholine receptor M4 (Homo sapiens) (P08173 whole entry, looked up): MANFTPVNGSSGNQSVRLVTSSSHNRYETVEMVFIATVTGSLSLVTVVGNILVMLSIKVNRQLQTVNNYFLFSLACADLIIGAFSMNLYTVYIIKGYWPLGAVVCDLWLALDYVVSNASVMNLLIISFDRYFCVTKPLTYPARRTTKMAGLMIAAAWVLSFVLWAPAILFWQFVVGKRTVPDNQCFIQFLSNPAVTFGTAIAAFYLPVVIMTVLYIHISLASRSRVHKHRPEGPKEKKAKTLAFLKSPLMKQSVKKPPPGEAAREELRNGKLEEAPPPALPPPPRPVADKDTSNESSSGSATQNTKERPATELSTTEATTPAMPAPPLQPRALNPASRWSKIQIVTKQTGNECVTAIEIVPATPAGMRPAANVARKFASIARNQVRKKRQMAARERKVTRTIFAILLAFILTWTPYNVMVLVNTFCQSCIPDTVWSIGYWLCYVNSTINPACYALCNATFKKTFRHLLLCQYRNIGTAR

Row | Structure (SMILES) | cell count [1] | inhibition [1] | inhibition of aggregation [2] | nuclei count [2] | inhibition [3] | nuclei count [3] | fluorescence slope [4] | NADPH fluorescence slope [5] | fluorescence slope [6] | inhibition [7] | inhibition [8]
1 | COc1cccc(N2CCN(Cc3nc(N)nc(Nc4ccccc4OC)n3)CC2)c1 | 495 | 2.9% (inactive) | -8.8% (inactive) | 97.2% | 2.5% (inactive) | 104% | -0.562 (inactive) | -3.3e-05 (inactive) | 0.00593 (inactive) | 19% (inactive) | 17.2% (inactive)
2 | CCOc1ccc(-n2cc(C(=O)Nc3cccc(C)n3)c3cc(OC)c(OC)cc3c2=O)cc1 | 395 | 5.1% (inactive) | 20.8% (inactive) | 82.4% | -8% (inactive) | 94% | -0.414 (inactive) | -0.000102 (inactive) | 0.0107 (inactive) | 13.3% (inactive) | 25.9% (inactive)
3 | Nc1nc(-c2ccccc2Br)cs1 | 392 | 4.7% (inactive) | -8.3% (inactive) | 110% | -133% (inactive) | 119% | -0.574 (inactive) | -1.6e-05 (inactive) | 0.00573 (inactive) | -14.5% (inactive) | -27% (inactive)
4 | CCCCOC(=O)Cn1c(=N)n(CCN2CCOCC2)c2ccccc21 | 488 | 4% (inactive) | 7.9% (inactive) | 91.9% | -46.3% (inactive) | 84.8% | -0.354 (inactive) | -6.5e-05 (inactive) | 0.00576 (inactive) | 8.18% (inactive) | 17.7% (inactive)
5 | COc1cc(-c2nnc(SCC(=O)c3cc(C)n(CC4CCCO4)c3C)o2)cc(OC)c1OC (centres undefined) | 317 | 2.8% (inactive) | 23.1% (inactive) | 94.5% | -43.2% (inactive) | 115% | -0.245 (inactive) | -3.7e-06 (inactive) | 0.00647 (inactive) | 24.8% (inactive) | 27.1% (inactive)
6 | O=C(O)COc1ccc2occ(C(=O)c3ccccc3)c2c1 | 232 | -4.4% (inactive) | 24.2% (inactive) | 94.5% | -56.2% (inactive) | 104% | -0.592 (inactive) | -4.3e-05 (inactive) | 0.00364 (inactive) | 10.3% (inactive) | 4.56% (inactive)
7 | CS(=O)(=O)Nc1ccc(S(=O)(=O)Nc2nccs2)cc1 | 418 | 5.4% (inactive) | -6.9% (inactive) | 112% | -42.5% (inactive) | 87.9% | -0.399 (inactive) | 7.8e-05 (inactive) | 0.00758 (inactive) | 9.08% (inactive) | 14.5% (inactive)
8 | COc1ccccc1-c1c(C)nn2c(C)c(C(C)=O)cnc12 | 768 | -0.8% (inactive) | 13.5% (inactive) | 97% | 96.7% (active) | 81.4% | -0.611 (inactive) | -3.6e-05 (inactive) | 0.00778 (inactive) | 17.1% (inactive) | 14.2% (inactive)
9 | Nc1nnc(Cc2ccc(Cl)cc2)s1 | 331 | 7.5% (inactive) | -4.2% (inactive) | 92.7% | -130% (inactive) | 115% | -0.483 (inactive) | -7.5e-05 (inactive) | 0.00532 (inactive) | 11.6% (inactive) | 13% (inactive)
10 | COC(=O)c1c(-c2ccc(F)cc2)noc1N | 502 | 5.3% (inactive) | -3.7% (inactive) | 106% | -2% (inactive) | 104% | -0.278 (inactive) | -6.3e-06 (inactive) | 0.00633 (inactive) | -1.09% (inactive) | -9.58% (inactive)
11 | O=C(CN1CCC(n2nnc3cc(F)ccc32)CC1)Nc1ccc2c(c1)CCC2 | 590 | -57.1% (inactive) | -14.1% (inactive) | 112% | -84.4% (inactive) | 108% | -0.364 (inactive) | -1.5e-05 (inactive) | 0.00687 (inactive) | 14.8% (inactive) | 1.94% (inactive)
12 | COCC(=O)N(Cc1nc2ccccc2c(=O)[nH]1)Cc1cccs1 | 608 | -5.4% (inactive) | -6.1% (inactive) | 105% | -64.2% (inactive) | 114% | -0.557 (inactive) | -3e-05 (inactive) | 0.00566 (inactive) | 20.3% (inactive) | 22.3% (inactive)
13 | COc1cccc(N2CCN(c3c4c(nc5ncnn35)CCC4)CC2)c1 | 468 | 17.4% (inactive) | -4.1% (inactive) | 102% | 2.7% (inactive) | 109% | -0.558 (inactive) | -5.9e-05 (inactive) | 0.00591 (inactive) | 0.933% (inactive) | -39.1% (inactive)
14 | COc1ccc(N2C(=O)C3CCCN3C2c2ccc(F)cc2)cc1Cl (centres undefined) | 412 | -2.7% (inactive) | -12.9% (inactive) | 101% | 18.5% (inactive) | 89.1% | -0.538 (inactive) | -1.5e-05 (inactive) | 0.00539 (inactive) | 7.49% (inactive) | 14.6% (inactive)

Source: PubChem BioAssay
